Data taken from ChEMBL document CHEMBL3526127, “Absorption, elimination, and metabolism of CS-1036, a novel α-amylase inhibitor in rats and monkeys, and the relationship between gastrointestinal distribution and suppression of glucose absorption” (Drug Metab Dispos, 2013).
Each block holds one molecule with its values, some of them ahead of it.

Key:
[1] = Drug excretion in bile duct cannulated F344 rat bile at 1 mg/kg, iv administered as single dose after 0 to 48 hrs by scintillation counting method; assay type: ADME, organism-based; parameters: dose 1 mg/kg, route intravenous; details: in vivo
In short: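 Common bile duct was cannulated under diethyl ether in fasted F344 rats. After recovery, [14C]-labelled drug (1 mg/kg, 41.9 µCi/kg) was given iv via tail vein or by oral gavage (n = 4). Rats were held in Bollman cages and bile was collected at 4°C over 0–48 h intervals. Bile was counted by liquid scintillation; % of dose.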

[2] = tested on: Ileum; assay: Drug distribution in F344 rat ileum at 1 mg/kg, po administered as single dose after 1 hr by scintillation counting method; assay type: ADME, organism-based; parameters: dose 1 mg/kg, route oral; details: in vivo
In short: (§1)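 [14C]-labelled drug (1 mg/kg, 42.4 µCi/kg) was given orally to fasted F344 rats (148–168 g, n = 3). Contents of stomach, duodenum+jejunum, ileum and cecum were washed out with water at 0.5–8 h, homogenized, solubilized and counted by liquid scintillation. Results are % of dose, mean ± S.D.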

[3] = Drug distribution in F344 rat cecum at 1 mg/kg, po administered as single dose after 4 hrs by scintillation counting method; assay type: ADME, organism-based, Caecum; parameters: dose 1 mg/kg, route oral; details: in vivo; in short: as §1
[4] = Ratio of drug level in blood to plasma in human after 5 mins; assay type: ADME
[5] = Drug metabolism in anaerobic culture broth of human feces assessed as 1,4-dideoxy-1,4-imino-D-arabinitol formation at 63.5 uCi/ml after 24 hrs at 35 degC by LC-MS/MS method; assay type: ADME, tissue-based
[6] = Drug excretion in cynomolgus monkey feces at 3 mg/kg, iv administered as single dose after 0 to 48 hrs by scintillation counting method; assay type: ADME, organism-based, Macaca fascicularis; parameters: dose 3 mg/kg, route intravenous; details: in vivo
In short: (§2)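 Fasted cynomolgus monkeys (n = 4) received [14C]-labelled drug at 3 mg/kg, iv via saphenous vein (191 µCi/kg) or orally by stomach catheter (156.5 µCi/kg). Urine, feces and water cage-wash were collected to 336 h. Samples were counted by liquid scintillation; feces were homogenized in 4-fold water. Results are % of dose, mean ± S.D.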

[7] = tested on: Cynomolgus monkey; assay: Total drug excretion in cynomolgus monkey at 3 mg/kg, iv administered as single dose after 0 to 48 hrs by scintillation counting method; assay type: ADME, organism-based, Macaca fascicularis; parameters: dose 3 mg/kg, route intravenous; details: in vivo
In short: (§3)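 Fasted male cynomolgus monkeys (n = 4) were dosed with 14C-labelled drug at 3 mg/kg, iv via saphenous vein (191 µCi/kg) or orally by stomach catheter (156.5 µCi/kg). Urine, feces and cage-wash water were collected to 336 h. Radioactivity was measured by liquid scintillation counting, with feces homogenized in water, and expressed as % of dose.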

[8] = tested on: Cynomolgus monkey; assay: Total drug excretion in cynomolgus monkey at 3 mg/kg, iv administered as single dose after 0 to 336 hrs by scintillation counting method; assay type: ADME, organism-based, Macaca fascicularis; parameters: dose 3 mg/kg, route intravenous; details: in vivo; in short: as §3
[9] = Drug excretion in cynomolgus monkey feces at 3 mg/kg, po administered as single dose after 0 to 336 hrs by scintillation counting method; assay type: ADME, organism-based, Macaca fascicularis; parameters: dose 3 mg/kg, route oral; details: in vivo; in short: as §2
[10] = tested on: Cynomolgus monkey; assay: Total drug excretion in cynomolgus monkey at 3 mg/kg, po administered as single dose after 0 to 336 hrs by scintillation counting method; assay type: ADME, organism-based, Macaca fascicularis; parameters: dose 3 mg/kg, route oral; details: in vivo; in short: as §3
[11] = Drug excretion in cynomolgus monkey feces at 3 mg/kg, po administered as single dose after 48 hrs by scintillation counting method; details: in vivo
[12] = Drug metabolism in monkey intestinal S9 fractions at 0.42 uCi/ml assessed as metabolite formation in presence of NADPH after 1 hr at 37 degC by LC-MS/MS method; details: cynomolgus monkey, s9, 1 h
[13] = AUClast in cynomolgus monkey at 1 mg/kg, iv administered as single dose by LC-MS/MS method; assay type: ADME, organism-based, Macaca fascicularis; parameters: time 0 - last, dose 1 mg/kg, route intravenous; details: plasma
In short: (§4)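 Fasted male F344 rats (146–185 g) or male cynomolgus monkeys (3.48–4.29 kg), n = 4 per dose, given single iv or oral dose of 0.3, 1.0, 3.0 or 10.0 mg/kg; monkeys dosed with 2-week washouts. Blood sampled to 48 h; plasma stored frozen. LC-MS/MS with deuterated internal standard. Noncompartmental analysis: AUClast by trapezoidal rule; AUC0–inf = AUClast + Ctz/terminal rate constant; mean ± S.D.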

[14] = Cmax in cynomolgus monkey at 3 mg/kg, po administered as single dose by LC-MS/MS method; assay type: ADME, organism-based, Macaca fascicularis; parameters: dose 3 mg/kg, route oral; details: in vivo
In short: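 Fasted male F344 rats (146–185 g) and cynomolgus monkeys (3.48–4.29 kg), n = 4 each, received a single oral dose; monkeys had 2-week washouts. Plasma sampled up to 48 h, stored at […], assayed by LC-MS/MS with a deuterated internal standard. Cmax taken from observed data by noncompartmental analysis; mean ± S.D. (n = 3 or 4).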

[15] = AUC (0 to infinity) in cynomolgus monkey at 0.3 mg/kg, iv administered as single dose by LC-MS/MS method; assay type: ADME, organism-based, Macaca fascicularis; parameters: time infinity, dose 0.3 mg/kg, route intravenous; details: plasma; in short: as §4
[16] = Clearance in F344 rat at 3 mg/kg, iv administered as single dose by LC-MS/MS method; assay type: ADME, organism-based; parameters: dose 3 mg/kg, route intravenous; details: in vivo
In short: (§5)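 Fasted male F344 rats (146–185 g) and male cynomolgus monkeys (3.48–4.29 kg), n = 4 each, received a single iv dose; monkeys had 2-week washouts between doses. Blood was sampled up to 48 h and plasma stored at […]. Plasma parent was quantified by LC-MS/MS with a deuterated internal standard. CL = dose/AUC0–inf by noncompartmental analysis; mean ± S.D.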

[17] = Clearance in cynomolgus monkey at 1 mg/kg, iv administered as single dose by LC-MS/MS method; assay type: ADME, organism-based, Macaca fascicularis; parameters: dose 1 mg/kg, route intravenous; details: in vivo; in short: as §5
[18] = Volume of distribution at steady state in F344 rat at 10 mg/kg, iv administered as single dose by LC-MS/MS method; assay type: ADME, organism-based; parameters: dose 10 mg/kg, route intravenous; details: in vivo, read-out: Vdss
In short: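 Male F344 rats (146–185 g) and male cynomolgus monkeys (3.48–4.29 kg), n = 4 each, fasted overnight, received single iv or oral doses of 0.3, 1.0, 3.0 or 10.0 mg/kg. Monkeys had 2-week washouts between doses. Plasma was sampled to 48 h and assayed by LC-MS/MS with deuterated internal standard. Noncompartmental analysis: tmax observed; t1/2 by regression on ≥3 terminal log points; Vss = dose·AUMC/(AUC0–inf)²; Foral = oral/iv AUC0–inf at the same dose.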

[19] = Half life in F344 rat at 0.3 mg/kg, iv administered as single dose by LC-MS/MS method; assay type: ADME, organism-based; parameters: dose 0.3 mg/kg, route intravenous; details: in vivo
In short: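 Fasted male F344 rats (146–185 g, n = 4 per dose) received single i.v. CS-1036. Plasma was sampled up to 48 h and analysed by LC-MS/MS. t1/2 came from noncompartmental regression of three or more log-transformed terminal-phase points. Mean ± S.D.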

[20] = AUC (0 to infinity) in F344 rat at 1 mg/kg, iv administered as single dose by LC-MS/MS method; assay type: ADME, organism-based; parameters: time infinity, dose 1 mg/kg, route intravenous; details: plasma; in short: as §4
[21] = AUClast in F344 rat at 10 mg/kg, po administered as single dose by LC-MS/MS method; assay type: ADME, organism-based; parameters: time 0 - last, dose 10 mg/kg, route oral; details: plasma; in short: as §4
[22] = AUClast in F344 rat at 3 mg/kg, po administered as single dose by LC-MS/MS method; assay type: ADME, organism-based; parameters: time 0 - last, dose 3 mg/kg, route oral; details: plasma; in short: as §4
[23] = AUClast in F344 rat at 1 mg/kg, po administered as single dose by LC-MS/MS method; assay type: ADME, organism-based; parameters: time 0 - last, dose 1 mg/kg, route oral; details: plasma; in short: as §4
[24] = Half life in F344 rat at 0.3 mg/kg, po administered as single dose by LC-MS/MS method; assay type: ADME, organism-based; parameters: dose 0.3 mg/kg, route oral; details: in vivo

- Drug excretion [1]: 0.37%
- Drug uptake [2]: 67.7%
- Drug uptake [3]: 49.4%
- blood plasma ratio at 5 min [4]: 0.521
- Drug metabolism [5]: metabolite_detected
- Drug excretion [6]: 0.46%
- Drug excretion [7]: 94.29%
- Drug excretion [8]: 96.29%
- Drug excretion [9]: 88.13%
- Drug excretion [10]: 95.15%
- Drug excretion [11]: 48.7%
- Drug metabolism [12]: metabolite_not_detected
SMILES: C[C@H]1O[C@@H](O[C@H]2[C@H](O)[C@@H](O)[C@@H](O[14C@H]3[14C@H](O)[14CH2]N[14C@@H]3[14CH2]O)O[C@@H]2CO)[C@H](O)[C@@H](O)[C@@H]1O

- AUC(0-t) [13]: 5870 ng·h/mL
- Cmax [14]: 44.8 ng/mL
- AUC(0-inf) [15]: 2010 ng·h/mL
- clearance [16]: 2.67 mL/min/kg
- clearance [17]: 2.84 mL/min/kg
- Vd [18]: 0.222 L/kg
- half-life [19]: 14.6 h
- AUC(0-inf) [20]: 4930 ng·h/mL
- AUC(0-t) [21]: 1050 ng·h/mL
- AUC(0-t) [22]: 324 ng·h/mL
- AUC(0-t) [23]: 110 ng·h/mL
- half-life [24]: 2.69 h
SMILES: C[C@H]1O[C@@H](O[C@H]2[C@H](O)[C@@H](O)[C@@H](O[C@H]3[C@H](O)CN[C@@H]3CO)O[C@@H]2CO)[C@H](O)[C@@H](O)[C@@H]1O
